Key:
[1] = tested on: H460 cells; test: H460 xenograft: histopathology of tumor; format: in vivo, BALB/c nude mice; details: H460-xenografted mice; 29th day; histopathologic examination
Method in brief: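 Nude mice were inoculated s.c. in the flank with H460 cells (approximately 3 × 10^6 to 5 × 10^6 in 100 μl PBS). Dosing began at about 100 mm3: test compound 5 mg/kg i.v. every other day ×5, PI3K inhibitor 40 mg/kg i.p. daily, or both. Tumors were taken 24 h after the final treatment for cleaved caspase-3 immunohistochemistry. Lungs were taken 29 days after transplantation for H&E histology.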

[2] = tested on: DNA repair proteins (Mre11, Nbs1, pNbs1, Rad50, Rad51, FANCD2); test: Western blot of DNA repair proteins in lung cancer cells; format: cell-based, human; details: LY294002 40 μM with 20 μM BO-1509, 24 hours; H460, A549, PC9, PC9/gef B4
Method in brief: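 H460, A549, PC9 and PC9/gef B4 cells were treated for 24 h with 10-80 μM test compound. Alternatively, they received 20 μM test compound and/or 40 μM PI3K inhibitor for 24 h. Lysates in electrophoresis sample buffer were run on SDS-PAGE and transferred to PVDF. Membranes took primary antibodies overnight at 4°C and HRP secondary antibody for 1 h at room temperature. Detection was by chemiluminescence, with β-actin as loading control.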

[3] = Complete blood profile in treated mice; format: in vivo, BALB/c nude mice; details: 10th day
Method in brief: (§1)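 Male BALB/c nude mice, six weeks old, received vehicle, test compound, PI3K inhibitor, or both. The test compound was given at 5 mg/kg i.v. on days 0, 2, 4, 6 and 8; the inhibitor at 40 mg/kg i.p. daily. Vehicle was 0.9% saline with 8% DMSO, 6% Tween-80 and 16% cremophor. Hematological and serum biochemical parameters were measured 1 day after the last i.v. injection.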

[4] = tested on: H460 cells; test: Alamar Blue cytotoxicity assay, H460; format: cell-based; details: Homo sapiens, NCI-H460, 72 h, read-out: IC50 (50% inhibition of cell growth)
Method in brief: (§2)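 Cells were seeded at 3000 per well and incubated overnight at 37°C. They were then exposed for 72 h to a range of test compound concentrations, alone or combined with a PI3K inhibitor. Alamar Blue was added for 6 h and absorbance read at 570 and 600 nm. IC50 was derived by the median-effect principle, as mean ± SD of three independent experiments. A549 was kept in DMEM; other lines in RPMI 1640 with 10% FBS, at 37°C and 5% CO2.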

[5] = Blood enzymes / biochemical parameters in treated mice; format: in vivo; details: 10th day; BALB/c nude mice; mean ± SD
Method in brief: as §1

[6] = tested on: PC9/gef B4 cells; test: Alamar Blue cytotoxicity assay, PC9/gef B4; format: cell-based; details: Homo sapiens, 72 h, read-out: IC50 (50% inhibition of cell growth)
Method in brief: as §2

[7] = tested on: PC9/gef B4 cells; test: Mouse xenograft model, PC9/gef B4; format: in vivo, BALB/c nude mice; details: PC9/gef B4-xenografted mice; LY294002 40 mg/kg i.p. daily
Method in brief: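 PC9/gef B4 cells were implanted s.c. in the flank of male BALB/c nude mice, six weeks old. At about 70 mm3, mice were randomized into four groups: vehicle, test compound 5 mg/kg i.v. every other day ×5, PI3K inhibitor by daily i.p. injection, or the combination. Vehicle was saline with 8% DMSO, 6% Tween-80 and 16% cremophor. Caliper tumor volume was calculated as (length × width²)/2.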

[8] = tested on: A549 cells; test: Alamar Blue cytotoxicity assay, A549; format: cell-based; details: Homo sapiens, A549, 72 h, read-out: IC50 (50% inhibition of cell growth)
Method in brief: as §2

[9] = tested on: PC9 cells; test: Alamar Blue cytotoxicity assay, PC9; format: cell-based; details: Homo sapiens, PC-9, 72 h, read-out: IC50 (50% inhibition of cell growth)
Method in brief: as §2

[10] = tested on: H460, A549, PC9, or PC9/gef B4 cells; test: Mouse xenograft models, suppression of tumor growth; format: in vivo, BALB/c nude mice; details: H460, A549, PC9, PC9/gef B4 xenografts; BO-1509 5 mg/kg i.v. every other day times five; LY294002 40 mg/kg i.p. daily

In the case of `O=c1cc(N2CCOCC2)oc2c(-c3ccccc3)cccc12` [LY294002, 2-(4-morpholinyl)-8-phenyl-4H-1-benzopyran-4-one], the “metastasis in the lungs” value [1] is reported as 80%, the “BO-1509-induced increase in pNbs1 and Rad51” value [2] is reported as “suppressed” and the Basophils ([3]; BALB/c nude mice, mean ± SD) is reported as 0.07 ± 0.00 10^3/μl. The Eosinophils ([3]; BALB/c nude mice, mean ± SD) was 0.06 ± 0.01 10^3/μl, the Hematocrit ([3]; BALB/c nude mice, mean ± SD) was 54.1 ± 0.70% and the Hemoglobin ([3]; BALB/c nude mice, mean ± SD) was 16.25 ± 0.10 g/dL. For the same molecule, the Lymphocytes ([3]; BALB/c nude mice, mean ± SD) was 0.81 ± 0.10 10^3/μl, the Mean cell hemoglobin ([3]; BALB/c nude mice, mean ± SD) was 15.40 ± 0.09 pg and the Mean cell volume ([3]; BALB/c nude mice, mean ± SD) was 51.5 ± 0.30 fL. For the same molecule, the “Mean corpuscular hemoglobin concentration” value ([3]; BALB/c nude mice, mean ± SD) was 29.90 ± 0.30 g/dL, the Monocytes ([3]; BALB/c nude mice, mean ± SD) was 0.15 ± 0.05 10^3/μl and the Neutrophils ([3]; BALB/c nude mice, mean ± SD) was 1.27 ± 0.10 10^3/μl. For the same molecule, the Platelets ([3]; BALB/c nude mice, mean ± SD) was 783 ± 86 10^3/μl, the RBC distribution width ([3]; BALB/c nude mice, mean ± SD) was 20.90 ± 1.00% and the RBCs ([3]; BALB/c nude mice, mean ± SD) was 10.53 ± 0.10 10^6/μl. The WBCs ([3]; BALB/c nude mice, mean ± SD) was 2.37 ± 0.20 10^3/μl, the “decrease of RBC count and hemoglobin concentration” value ([3]; treated mice versus control) was “minimal changes” and the IC50 [4] was 111 ± 15.1 µM. For the same molecule, the AST [5] was 75.6 ± 17.8 U/l, the Alanine aminotransferase [5] was 31.6 ± 2.5 U/l and the Blood urea nitrogen [5] was 25.0 ± 5.8 mg/dL. The “Glucose (GLU-P)” value [5] was 172 ± 23 mg/dL, the LDH [5] was 463 ± 117 U/l and the IC50 [6] was 31.3 ± 3.8 µM. The “suppression of the tumor burden” value [7] was roughly 40%, the IC50 [8] was 28.4 ± 4.3 µM and the IC50 [9] was 56.9 ± 1.1 µM. The “suppression of the tumor burden” value [10] was “limited”.

From article PMC4101349 (Translational Oncology, 2014)
